AI-2 QS mod = Vibrio harveyi AI-2 quorum sensing modulation; hit rate 0.4% among 300,000; activity change, % at 7.5 µM; Vibrio harveyi JMH597 AI-2 luminescence/OD600 ratio, 9 h; stronger effect = lower value; strain lacks LuxN and CqsS sensors; 0 = neutral-control median; AID 2094; in the data active = activity change below about -75%, passing the limit was not always enough;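 note: luminescence divided by OD600 gain over 9 h not by final OD600 alone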
MC4R antag cAMP = antagonists of human melanocortin 4 receptor (MC4R) | P32245 | MC4R-expressing cells, MTII-stimulated cAMP, LANCE TR-FRET | inhibition, % at 6.5 µM | hit rate 0.48% among 360,000 | AID 540295;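 active = inhibition above its plate's cutoff, the mean of tested wells on that plate plus 3 SD, cut at about 29% in these data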
Target sequence (P32245 whole entry, looked up): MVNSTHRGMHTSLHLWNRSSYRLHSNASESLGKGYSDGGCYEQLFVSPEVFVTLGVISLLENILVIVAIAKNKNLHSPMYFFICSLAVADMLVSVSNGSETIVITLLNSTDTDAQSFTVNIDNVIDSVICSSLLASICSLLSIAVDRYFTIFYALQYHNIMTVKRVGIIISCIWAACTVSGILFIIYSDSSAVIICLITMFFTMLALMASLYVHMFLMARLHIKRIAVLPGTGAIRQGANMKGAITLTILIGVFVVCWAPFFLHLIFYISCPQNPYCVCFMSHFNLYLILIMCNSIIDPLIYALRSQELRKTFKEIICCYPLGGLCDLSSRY
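Material: human MC4R-expressing U2OS cells. Probe or stimulus: Melanotan II challenge. Dosing: 6.5 µM single dose. Times: 30-min compound, 1-h challenge, 1-h detection, room temperature. Technique: TR-FRET with Eu-cAMP and labeled anti-cAMP, 671 nm. Replication: singlicate.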
NTR1 agonist = activates human neurotensin receptor 1; NTR1-U2OS beta-arrestin-GFP spot imaging, agonist mode; activation, % at 20 µM; hit rate 0.17% among 330,000;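 active = activation at or above 40% of the spot to cytoplasm intensity ratio, with at least 20 cells analyzed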
MC4R ag barr = activates human MC4R beta-arrestin recruitment. P32245. U2OS MC4R beta-arrestin complementation, luminescence; percent of melanotan II response, DMSO zero. activation, % at 8.9 µM. hit rate 0.98% among 360,000;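 active = activation above a per-plate cutoff, the mean activation of sample wells on that plate plus 3 SD, cut at about 8% in these data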
MC4R barr ag = human MC4R beta-arrestin agonism confirmation. shares compounds with MC4R ag barr. U2OS MC4R beta-arrestin recruitment, luminescence; scaled DMSO 0%, Melanotan II 100%. activation, % at 8.9 µM. hit rate 31% among 2,400;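 active = mean activation across replicates above the hit cutoff set in the earlier primary screen, cut at about 8% in these data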
MOR-DOR barr ag = OPRM1-OPRD1 heterodimer agonism counter-screen | shares compounds with MC4R ag barr | U2OS PathHunter beta-arrestin, beta-gal luminescence; percent of deltorphin B response, DMSO zero | activation, % at 9.2 µM | hit rate 5.8% among 2,400;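 active = mean activation across replicates exceeds the hit threshold derived in the earlier primary screen, cut at about 18% in these data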
A number is an active result; – = inactive; · = no result given. Sampled rows, rich in hits. Any-hit rate of the full collection: about 1.8%.

SMILES	AI-2 QS mod	MC4R antag cAMP	NTR1 agonist	MC4R ag barr	MC4R barr ag	MOR-DOR barr ag
CC(C)c1ccc(NC(=O)C2CCN(c3ncnc4c3nc3n4CCCCC3)CC2)cc1	·	–	–	27	–	–
COc1ccccc1-c1cc(C(=O)Nc2cc(C)nn2-c2ccccc2)no1	–	–	–	9.9	–	–
CCN(CC(=O)Nc1cc(Cl)ccc1C)C(=O)c1ccc(N2CCCC2=O)cc1	·	–	–	–	·	·
N=C1/C(=C/c2cccn2-c2ccc([N+](=O)[O-])cc2)C(=O)N=C2SC=CN12	–	–	–	–	·	·
CC(=O)Nc1nnc(SCC(=O)c2ccc3c(c2)Cc2ccccc2-3)s1	–	–	–	12	–	–
NC(Cc1ccc(Cl)cc1)c1csc(Nc2cc(Oc3ccccc3)ncn2)n1 (stereo not given)	·	–	·	–	·	·
O=C(NCCC(=O)N1CCc2ccccc21)c1ccco1	–	–	–	–	·	·
Brc1ccc(-c2noc(CCc3ccccc3)n2)cc1	–	–	·	–	·	·
Cc1cc(NC(=O)CCCOc2ccc(Cl)cc2Cl)no1	–	–	–	17	–	–
O=C(c1ccco1)N1CCN(c2ncnc3sc4c(c23)CCC4)CC1	–	–	–	–	·	·
Cc1cccc(S(=O)(=O)Nc2ccc(-c3nc4ccc(C)cc4s3)cc2)c1	–	–	–	16	–	–
Nc1ccc(S(=O)(=O)Nc2nccc(/C=C/c3ccc(Cl)cc3)n2)cc1	–	–	–	21	–	–
O=C(O)c1cc(S(=O)(=O)N2CCCCC2)ccc1N1CCCCC1	·	–	–	–	·	·
O=C(c1cc(Cl)ccc1F)N1CCCC(Nc2ccc3c(c2)OCCO3)C1 (stereo not given)	–	–	–	–	·	·
Cn1cccc1C(=O)OCC(=O)N1CCc2ccccc2C1	·	–	·	–	·	·
C[C@H](CO)N1C[C@H](C)[C@@H](CN(C)S(=O)(=O)c2ccc(F)cc2)Oc2c(NC(=O)Cc3ccccc3)cccc2C1=O	·	–	–	–	·	·
CCCCN(C(=O)c1ccc(-n2nc(C)cc2C)cc1)c1c(N)n(CCC)c(=O)[nH]c1=O	·	–	–	–	·	·
CC1(c2ccc(Cl)cc2)NC(=O)N(CC(=O)N2CCN(S(=O)(=O)c3ccccc3)CC2)C1=O (stereo not given)	–	–	–	–	·	·
COc1ccc(NC(=O)c2cc(-c3cc(C)c(C)cc3O)n[nH]2)c(OC)c1	–	–	–	14.8	–	–
CC(=O)Nc1cc(-c2ccoc2)cn2c(-c3ccccc3)cnc12	·	–	·	11	15	–
O=c1[nH]nc(Cc2ccc(-c3cccc(Cl)c3)o2)c2ccccc12	–	–	–	14	–	–
Cn1c(C(=O)OCC(=O)NCc2cccs2)cc2sccc21	–	–	–	10.2	–	–
COc1ccc(C(=O)COC(=O)CCN=C2NS(=O)(=O)c3ccccc32)c(OC)c1	–	–	–	–	·	·
CC1CCCN(C(=O)C(=O)c2cn(CC(=O)N3CCCCCC3)c3ccccc23)C1 (stereo not given)	–	–	–	–	·	·
Cc1cc2c(cc1C)-c1c(ssc1=Nc1ccc(S(N)(=O)=O)cc1)C(C)(C)N2	–	–	–	–	·	·
SMILES	AI-2 QS mod	MC4R antag cAMP	NTR1 agonist	MC4R ag barr	MC4R barr ag	MOR-DOR barr ag
Clc1cccc(-c2ccc(CNCc3ccccn3)o2)c1	–	–	–	–	·	·
CCN1CCN(C(=O)/C=C/c2ccc(C(C)C)cc2)CC1	–	–	–	–	·	·
CCC(C)Sc1nc2c(cnn2-c2ccccc2)c(=O)[nH]1 (stereo not given)	–	–	–	11	–	–
CCOc1ccc(NC(=O)c2cccs2)c([N+](=O)[O-])c1	–	–	–	18.0	–	–
Cc1cccc(/C=N/NC(=O)c2cc(Br)ccc2OCc2ccccc2)n1	–	–	–	13	–	–
CCOC(=O)c1cnn(-c2nc(-c3ccc(C)cc3)cs2)c1C(F)(F)F	–	–	·	–	·	·
CCN1CCC(O)(/C=C/c2ccc(C(C)C)cc2)C(C(=O)/C=C/c2ccc(C(C)C)cc2)C1 (stereo not given)	·	–	·	12	17	–
CC(=O)Nc1cc(-c2ccc(N(C)C)cc2)cn2c(-c3ccc(F)c(Cl)c3)cnc12	·	–	·	71	200	–
COc1ccc(-c2nnc3sc(COc4ccccc4)nn23)cc1	–	–	–	–	·	·
O=C(NCc1ccc(Cl)cc1)C(=O)NCC1OCCCN1S(=O)(=O)c1cccs1 (stereo not given)	–	–	–	–	·	·
O=c1nccc(Nc2ccccc2)[nH]1	–	–	–	–	·	·
COc1ccc(NC(=O)c2cc3sccc3n2Cc2ccc(F)cc2)cc1OC	–	–	–	–	·	·
CCc1ccc(C2NC(=S)NC3=C2C(=O)N(c2ccccc2OC)C(c2ccc(CC)cc2)N3)cc1 (stereo not given)	–	–	–	17.9	13.9	–
C#CCn1c(=NC(=O)c2cccs2)sc2cccc(OCC)c21	–	–	–	24	–	–
COc1ccc(CNc2nc(NCc3ccc(OC)cc3)c3[nH]cnc3n2)cc1	–	–	–	12	8.8	–
CN(Cc1cccnc1)C(=O)c1cc(S(=O)(=O)Nc2ccccc2F)ccc1Cl	·	–	–	–	·	·
CN(C)CCCNC(=O)c1ccc(-c2nc(-c3ccc(Cl)cc3)cs2)cc1	–	–	–	15.7	56.4	–
O=C(Nc1ccc(C(F)(F)F)cc1-c1ccccc1)c1ccccc1	–	–	–	12.9	–	–
Cc1ccc(OCCN2CCC2(C)C(=O)Nc2ccc3c(c2)OCO3)cc1 (stereo not given)	·	–	·	–	·	·
Cc1ccc(C2CC(=O)NC(SCCC(C)C)=C2C#N)cc1 (stereo not given)	–	–	–	9.6	–	–
N#Cc1c(-c2ccccc2)nc(SCc2cccc(Cl)c2)[nH]c1=O	–	–	–	–	·	·
N=C1C(c2nc(-c3ccc(F)cc3)cs2)=C(O)CN1Cc1ccc(Cl)cc1	–	–	–	13.8	–	–
COc1ccc(-c2cc(C(=O)NCc3ccc(Cl)cc3)no2)cc1OC	–	–	–	–	·	·
O=C(O)CCn1nc(-c2ccc(F)cc2)cc(Cc2ccccc2)c1=O	–	–	–	–	·	·
O=C(Cn1nc(C(=O)O)c2ccccc2c1=O)Nc1cc(Cl)cc(Cl)c1	·	–	–	12.1	–	–
SMILES	AI-2 QS mod	MC4R antag cAMP	NTR1 agonist	MC4R ag barr	MC4R barr ag	MOR-DOR barr ag
CSc1ccccc1NC(=O)c1cc(-c2cccs2)on1	–	–	–	9.8	–	–
C[C@H](CO)N1C[C@H](C)[C@H](CN(C)C(=O)Nc2ccc(-c3cccs3)cc2)OCc2cnnn2CCCC1=O	·	–	·	–	·	·
COc1cc(C(F)(F)F)nc2ccc(C#CCOC(=O)Nc3ccccc3)cc12	–	–	–	14.3	–	–
COc1ccccc1N1C(=O)c2ccccc2NC1c1ccncc1 (stereo not given)	–	–	–	–	·	·
CC(=O)Nc1ccc(/C(C)=N/NC(=O)c2ccc(COc3ccccc3Cl)o2)cc1	–	–	–	–	·	·
CCCCOc1ccc(/C=N/NC(=S)Nc2cc(C)ccc2C)cc1	–	–	–	12	–	–
O=C(CCCCCn1c(SCC(=O)c2ccccc2)nc2ccccc2c1=O)NCc1ccco1	–	–	–	28	–	–
Cc1nnc(SCC(=O)NCc2ccc3c(c2)OCO3)s1	–	–	–	–	·	·
